Test results published in ChEMBL document CHEMBL1142581, “Resveratrol derivatives from the roots of Vitis thunbergii” (J Nat Prod, 2005).

Columns and labels:
[1] = Antiplatelet activity against citreated rabbit platelet assessed as inhibition of 9,11-dideoxy-11 alpha, 9 alpha epoxy-methanoprostaglandin F2alpha-induced platelet aggregation; type: functional, cell-based; conditions: Oryctolagus cuniculus
Outline: (§1)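 Washed platelets from fresh rabbit blood, preincubated 2 min at 37 °C with various compound concentrations or 0.5% DMSO (control), then challenged with arachidonic acid or U46619. Turbidimetric aggregation: platelet suspension set as 0% and platelet-free Tyrode solution as 100%. Inhibition % = [1 − sample/control aggregation] × 100. IC50 reported as mean ± SD (n=4).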

[2] = Antiplatelet activity against citreated rabbit platelet assessed as arachidonic acid-induced platelet aggregation; type: functional, cell-based; conditions: Oryctolagus cuniculus; outline: as §1
[3] = Antioxidant activity assessed as ABTS radical scavenging activity; type: functional
Outline: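 ABTS radical cation generated from 7.5 mM ABTS with 2.5 mM […], then diluted. Various concentrations of vehicle, test agents or Trolox (positive control) were mixed with an equal volume of the diluted radical solution for 6 min. Remaining radical was read as absorbance at 734 nm. EC50 calculated, mean ± SD (n=6).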

Structure (SMILES)	IC50 [1] [µM]	IC50 [2] [µM]	EC50 [3] [µM]
Oc1ccc([C@H]2Oc3cc(O)cc(/C=C/c4ccc5c(c4)[C@H](c4cc(O)cc6c4[C@H](c4cc(O)cc(O)c4)[C@@H](c4ccc(O)cc4)O6)[C@H](c4ccc(O)cc4)O5)c3[C@@H]2c2cc(O)cc(O)c2)cc1	3.9	5.7	4.8
O=Cc1ccc2c(c1)C(c1cc(O)cc3c1[C@H](c1cc(O)cc(O)c1)[C@@H](c1ccc(O)cc1)O3)[C@H](c1ccc(O)cc1)O2 (some centres undefined)	3.1	7	4.4
Oc1ccc(/C=C/c2cc(O)cc3c2[C@H](c2cc(O)cc(O)c2)[C@@H](c2ccc(O)cc2)O3)cc1	> 100	> 100	2.8
Oc1ccc([C@@H]2c3c(O)cc4c5c3[C@@H]([C@@H](c3ccc(O)cc3)c3c(O)cc(O)cc3[C@@H]5[C@@H](c3ccc(O)cc3)O4)[C@H]2c2cc(O)cc(O)c2)cc1 [AMPELOPSIN C]	5.9	8.1	5.4
CC(=O)Oc1ccccc1C(=O)O [ASPIRIN]		32.7	
Oc1ccc(/C=C/c2cc(O)cc3c2[C@@H](c2cc(O)cc4c2[C@H](c2cc(O)cc5c2[C@@H](c2cc(O)cc(O)c2)[C@H](c2ccc(O)cc2)O5)[C@@H](c2ccc(O)cc2)O4)[C@H](c2ccc(O)cc2)O3)cc1 [MIYABENOL A]	7.5	9	6.6
Cc1c(C)c2c(c(C)c1O)CCC(C)(C(=O)O)O2 (centres undefined) [TROLOX]			28.4
Oc1ccc([C@H]2c3c(O)cc(O)cc3[C@H]3c4c(cc(O)cc4[C@@H]2c2cc(/C=C/c4cc(O)cc5c4[C@H](c4cc(O)cc(O)c4)[C@@H](c4ccc(O)cc4)O5)ccc2O)O[C@@H]3c2ccc(O)cc2)cc1 [VITISIN A]	13.3	10.3	13.8
O=Cc1ccc(O)c([C@H]2c3cc(O)cc4c3[C@H](c3cc(O)cc(O)c3[C@@H]2c2ccc(O)cc2)[C@@H](c2ccc(O)cc2)O4)c1 [VITISINOL B]	7.8	> 100	3.6
O=C1C=C(/C=C/c2ccc(O)cc2)C[C@@H](c2cc(O)cc(O)c2)[C@H](c2ccc(O)cc2)C1 [VITISINOL C]	10.5	13.4	4.5
O=C1C=C(/C=C/c2ccc(O)cc2)[C@H]2C(=O)[C@@H]1[C@H](c1ccc(O)cc1)[C@H]2c1cc(O)cc(O)c1 [VITISINOL D]	5.7	15	4.1
